From PubChem
This is a sample that favours compounds with a hit; in the whole collection about 2.3% have one here.
PLC-gamma1 inh – PLC-gamma1 enzyme inhibitors, primary screen, biochemical, fluorescence, purified enzyme; fluorogenic substrate; inhibition, % at 12.2 µM; 370,000 tested, 0.84% active; AID 720700, 2013; in the data active = inhibition above about 9.5%
Target sequence (P19174 whole entry, looked up): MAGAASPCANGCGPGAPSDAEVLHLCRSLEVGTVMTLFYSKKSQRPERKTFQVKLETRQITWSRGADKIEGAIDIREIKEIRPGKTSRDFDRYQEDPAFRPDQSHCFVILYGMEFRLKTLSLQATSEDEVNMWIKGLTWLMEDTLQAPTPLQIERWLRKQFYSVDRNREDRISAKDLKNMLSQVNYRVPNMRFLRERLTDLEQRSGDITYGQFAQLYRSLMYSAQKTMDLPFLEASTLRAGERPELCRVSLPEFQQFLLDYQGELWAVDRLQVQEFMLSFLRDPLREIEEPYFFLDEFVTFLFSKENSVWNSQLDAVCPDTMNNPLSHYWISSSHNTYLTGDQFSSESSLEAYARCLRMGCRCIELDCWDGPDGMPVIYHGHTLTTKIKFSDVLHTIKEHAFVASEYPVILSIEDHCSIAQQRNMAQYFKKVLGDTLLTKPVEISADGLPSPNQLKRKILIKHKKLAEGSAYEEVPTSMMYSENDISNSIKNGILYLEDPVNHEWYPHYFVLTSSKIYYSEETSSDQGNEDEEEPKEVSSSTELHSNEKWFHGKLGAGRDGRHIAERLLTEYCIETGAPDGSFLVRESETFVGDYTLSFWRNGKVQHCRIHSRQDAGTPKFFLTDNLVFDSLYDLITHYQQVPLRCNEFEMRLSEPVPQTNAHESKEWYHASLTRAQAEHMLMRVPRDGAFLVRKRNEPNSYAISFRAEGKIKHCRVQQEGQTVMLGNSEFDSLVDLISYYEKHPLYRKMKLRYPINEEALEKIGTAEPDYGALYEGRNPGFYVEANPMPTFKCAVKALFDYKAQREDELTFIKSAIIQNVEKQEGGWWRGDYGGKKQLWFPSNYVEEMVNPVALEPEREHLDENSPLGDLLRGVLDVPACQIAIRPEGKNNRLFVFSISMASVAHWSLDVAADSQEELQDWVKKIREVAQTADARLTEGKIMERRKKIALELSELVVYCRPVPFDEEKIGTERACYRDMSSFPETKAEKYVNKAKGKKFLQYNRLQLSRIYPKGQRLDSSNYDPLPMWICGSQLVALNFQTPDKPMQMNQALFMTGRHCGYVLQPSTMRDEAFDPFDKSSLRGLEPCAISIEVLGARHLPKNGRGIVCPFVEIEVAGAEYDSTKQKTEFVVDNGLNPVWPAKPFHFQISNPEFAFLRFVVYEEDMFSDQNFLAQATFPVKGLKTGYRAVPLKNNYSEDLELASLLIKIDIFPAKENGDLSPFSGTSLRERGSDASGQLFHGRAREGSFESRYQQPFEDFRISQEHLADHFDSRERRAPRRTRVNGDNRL
ADAM17 inh – ADAM17 inhibitors, primary screen, biochemical, QFRET. inhibition, % at 6.95 µM. 370,000 tested, 0.83% active. recombinant ADAM17, EDANS/DABCYL FRET peptide cleavage;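 active = inhibition above the mean of compounds lying between control limits plus 3 SD, set per campaign, cut at about 8.5% in these data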;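 also: 0% = DMSO-only wells as the low control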
PLCb3 inh – human PLC-beta3 inhibitors, primary screen, biochemical, fluorescence; 1-phosphatidylinositol 4,5-bisphosphate phosphodiesterase beta-3 (Homo sapiens), Q01970; Purified PLC-beta3, fluorogenic substrate; inhibition, % at 12.2 µM; 370,000 tested, 0.18% active; AID 720704, 2013; in the data active = inhibition above about 11%;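 also: 0% = median of compound wells on plate and 100% = full blocker control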
TbMetRS inhib – T. brucei MetRS inhibitors, primary screen, biochemical, luminescence. methionyl-tRNA synthetase (Trypanosoma brucei brucei). purified T. brucei MetRS, ATP depletion, Kinase-Glo luminescence. inhibition, % at 11.9 µM. 360,000 tested, 0.4% active;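 active = inhibition above a per-plate cutoff of the control wells' mean inhibition plus 3 SD, cut at about 5.5% in these data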;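 also: 0% = DMSO wells median and 100% = median of wells with control inhibitor compound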
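Test system: purified T. brucei MetRS enzyme. Also added: ATP, methionine and E. coli bulk tRNA substrates. Compound: 11.9 µM single point. Schedule: 15 min enzyme-compound preincubation, 2 h reaction, 10 min detection, 25 °C. Signal: luciferase luminescence of residual ATP, Kinase-Glo. Evaluation: percent inhibition versus plate control medians. Controls: DMSO wells, low control.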
ADAM10 inh – human ADAM10 inhibitors, primary screen, biochemical, QFRET, HTS; recombinant ADAM10, EDANS/DABCYL FRET peptide cleavage, 3 h; inhibition, % at 7 µM; 370,000 tested, 0.62% active;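 active = inhibition above a per-campaign cutoff equal to the mean of compounds falling between control-based bounds plus 3 SD, cut at about 20% in these data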;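 also: 0% = DMSO wells while the 100% control is not disclosed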
ADAM10 counter – ADAM10 inhibitors, counter-screen for ADAM17 exosite inhibitor project, biochemical, FRET, human ADAM10 | inhibition, % at 6.95 µM | AID 743256, 2014 | shares compounds with ADAM17 inh | recombinant ADAM10, EDANS/DABCYL FRET peptide cleavage, 3 h | 2,900 tested, 47% active;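 active = mean inhibition over the triplicate runs exceeds the activity threshold set in the earlier primary screen, cut at about 20% in these data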;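 also: 0% = DMSO wells and 100% = marimastat wells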
ADAM17 confirm – ADAM17 inhibitors, hit retest, confirmation, biochemical, QFRET peptide cleavage. recombinant ADAM17, EDANS/DABCYL QFRET peptide cleavage. AID 743257, 2014. inhibition, % at 6.95 µM. 2,900 tested, 65% active. shares compounds with ADAM17 inh;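 active = mean inhibition across replicates above the hit cutoff set in the primary screen, cut at about 8.5% in these data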;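 also: 0% = DMSO wells and 100% = marimastat wells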
* hit, by the source's call; . = not tested or not shown.

SMILES	PLC-gamma1 inh	ADAM17 inh	PLCb3 inh	TbMetRS inhib	ADAM10 inh	ADAM10 counter	ADAM17 confirm
O=S(=O)(c1ccc(Cl)cc1)N1CCCC1c1nc(-c2ccc(Cl)cc2)no1 (stereo unspecified)	4.2	9.8*	0.6	0.0	15.1	2.0	2.9
COc1ccc(NC(=O)c2cc(C3CCCCN3S(=O)(=O)Cc3ccccc3)on2)cn1 (stereo unspecified)	0.4	1.9	-1.2	-0.1	-0.6	.	.
Cc1nn(CC(=O)NCCc2ccc(Cl)cc2)c(=O)c2cccn12	-0.6	-1.3	-2.2	0.9	2.8	.	.
O=C(NCCC1=CCCCC1)c1[nH]c(C(F)(F)F)nc1-c1ccccc1	5.5	0.3	3.5	-0.1	4.4	.	.
COc1ccc(CN2CCC(C(N)=O)CC2)cc1OCc1ccccc1	3.8	-8.4	-5.0	-0.4	-5.1	.	.
CCOC(=O)c1c(C)[nH]c(C=C2C(=O)CCCC2=O)c1O	-16.6	-5.4	-16.2	-1.0	-10.2	.	.
Cc1ccc(S(=O)(=O)N2CC3(O)CN(C(=O)OC(C)C)N(C(=O)OC(C)C)CC3(OC(=O)Nc3cccs3)C2)cc1 (stereo unspecified)	1.5	9.4*	2.5	-0.1	18.9	31.4*	13.1*
O=C(CCCOC(=O)c1ccc(O)cc1O)c1ccc(Br)cc1	2.2	11.4*	-0.7	-0.5	7.8	12.5	10.0*
COC(=O)[C@]12CCCCC=C1N(Cc1ccc3c(c1)OCO3)C(=O)[C@H](CC(=O)NCc1cccc3ccccc13)C2	3.5	8.9*	2.2	-1.0	19.0	33.3*	22.3*
CCOC(=O)c1c(NC(=O)C2C3C=CC(CC3)C2C(=O)O)sc(C)c1C (stereo unspecified)	6.8	9.1*	4.5	-1.0	1.9	-11.7	0.3
COc1cc(OC)cc(C(=O)NC2CCN(CC(=O)Nc3cccc4ccccc34)CC2)c1	3.6	11.6*	8.8	0.1	11.8	-4.8	1.8
COc1ccc(Cc2nnc(N/N=C/c3ccc(O)cc3)[nH]c2=O)cc1OC	6.2	9.3*	5.9	1.8	9.1	2.7	5.3
O=C(NC1=NCCS1)c1ccc(Cl)c(S(=O)(=O)N2CCc3ccccc32)c1	-1.2	9.4*	-8.4	-1.3	10.3	9.7	7.2
OC(c1ccc(F)cc1)c1nc(-c2cccc(C(F)(F)F)c2)cs1 (stereo unspecified)	0.2	6.7	-3.7	0.2	9.5	.	.
CCCC(C)(C)NC(=O)CCCCC(=O)NC(C)(C)CCC	1.4	-3.7	1.1	-0.4	-4.3	.	.
COc1ccc(OC)c(NC(=O)C2CC(C)=C(C)CC2C(=O)O)c1 (stereo unspecified)	7.2	10.8*	8.8	0.0	18.8	-8.9	-1.3
O=S1(=O)N[C@H](Cc2ccccc2)COc2cc(N3CCCC3)ccc21	-0.3	-1.4	3.7	.	2.2	.	.
CC(=O)c1ccc(NC(=O)C(C)OC(=O)C2CCN(c3ccc(C(F)(F)F)cn3)CC2)cc1 (stereo unspecified)	8.9	9.0*	-0.4	-0.5	12.2	14.2	9.1*
O=C(O)c1cc(S(=O)(=O)N2CC3CC3C2C(=O)O)c(Cl)cc1Cl (stereo unspecified)	-1.6	-6.2	-4.2	-0.3	-2.4	.	.
CC(C)(C)c1ccc(C(=O)NCC(=O)N/N=C/c2cccnc2)cc1	0.1	2.2	-1.8	-0.2	5.4	.	.
CC(C)(C)C(=O)/C=c1\[nH]c(=O)/c(=C\c2ccc(F)cc2)s1	-3.5	10.2*	-3.8	0.2	17.7	2.6	6.4
CCC(C)NCCCOc1cc(Cl)ccc1Cl (stereo unspecified)	0.9	0.9	2.0	-0.2	2.2	.	.
CCOc1cc(CN2CCC(n3nccc3NC(=O)C3CC3)CC2)ccc1O	1.6	4.2	-1.7	-0.5	2.2	.	.
CC(=O)Oc1ccc([N+](=O)[O-])cc1N1C(=O)c2ccccc2C1=O	12.1*	9.8*	12.0*	-1.8	6.5	22.9*	13.5*
COc1ccc2ccccc2c1C=Nn1c(-c2n[nH]c3c2CCC3)n[nH]c1=S	2.8	10.4*	-0.1	.	10.9	0.1	2.8
SMILES	PLC-gamma1 inh	ADAM17 inh	PLCb3 inh	TbMetRS inhib	ADAM10 inh	ADAM10 counter	ADAM17 confirm
CCOC(=O)c1ccc(N2C(=O)c3n[nH]c(C)c3C2c2ccc(OC)cc2OC)cc1 (stereo unspecified)	2.3	8.7*	-1.0	-0.5	17.4	16.2	10.2*
O=C(CSc1nnc(-c2ccc(Cl)cc2)n1Cc1ccco1)Nc1cccc2ccccc12	0.1	-1.3	-2.1	.	-11.3	.	.
C[C@@H]1CC[C@]2(O[C@H](CCO)C[C@@H](O)[C@@H]2O)O1	2.3	8.8*	4.5	-0.8	7.9	10.0	4.5
COC(=O)c1cccc(Oc2cccc(Cl)n2)c1	-0.6	-6.4	-0.6	-0.6	-5.6	.	.
Cc1cc(Cl)ccc1OCCCC(=O)NN	-0.8	-0.2	2.7	-0.3	-0.9	.	.
CC(C)COc1cccc(C(=O)Nc2cc(S(=O)(=O)N3CCOCC3)ccc2N2CCCC2)c1	-7.2	10.8*	-19.8	-0.3	-5.8	20.9*	11.1*
O=C(NCC1CCCO1)c1ccc2c(c1)S(=O)(=O)c1ccccc1C2=O (stereo unspecified)	0.8	-0.4	5.0	-0.2	3.0	.	.
Cc1cccc(NC(=S)N=Nc2c(O)[nH]c3ccccc23)c1	10.9*	9.9*	2.4	0.3	15.5	26.6*	12.8*
Cc1ccccc1-n1nc2c(c1NC(=O)c1ccc(S(=O)(=O)N(C)C)cc1)CSC2	8.3	13.3*	1.7	-1.3	17.5	18.0	9.4*
CCOC(=O)CC(=O)CSCC(=O)Nc1ccc(C)cc1	-0.3	9.1*	-9.2	-0.4	0.8	6.2	7.2
